EC50 and Activity data for 3 molecules are collected here from ChEMBL document CHEMBL1148085, “Indole alkaloids from Peschiera laeta that enhance vinblastine-mediated cytotoxicity with multidrug-resistant cells” (1994).

Converted amounts (≈) assume the structure as drawn. The source made the active and inactive calls. No cut-off for these calls is given here.

Assay [1] in a line: Cytotoxicity against human BC1 cells by SRB assay. It is filed as functional. As to conditions: read-out: ED50 (the source's name). Put shortly: (§1)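 Compounds in 10% DMSO added to cell suspension; 72 h at 37° in humidified 5% CO2. Cells fixed with cold trichloroacetic acid at 4° for 1 h, sulforhodamine B stained 30 min, dye solubilized in 10 mM Tris base, OD 515 nm. A zero-day control was subtracted. Survival is relative to solvent-treated cultures over various concentrations.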
On the technique in general: Sulforhodamine B stains cellular protein and so reports cell mass.

Assay [2] concerns A-431. The experiment in a line: Cytotoxicity against human A431 cells by SRB assay. It is filed as functional. Conditions: read-out: ED50 (the source's name). Put shortly: as §1
Assay [3] is described as follows: Cytotoxicity against human U373 cells by SRB assay. The class given is functional, U-373MG ATCC. Conditions: U373 MG, read-out: ED50 (the source's name). In a few lines: as §1
The subject of assay [4] is P388. The experiment in a line: Cytotoxicity against mouse P388 cells after 48 hrs by SRB assay. It is filed as functional. Conditions: P388, 48 h, read-out: ED50 (the source's name). Put shortly: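 P-388 cells at 10×10^4 cells/ml, exposed to compounds for 48 h at 37° in 5% CO2. Plates were centrifuged and supernatant removed, then cells fixed with 20% trichloroacetic acid at 4° for 1 h. Sulforhodamine B staining and OD read as for the adherent lines. Survival is relative to solvent controls.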

Assay [5] concerns Col2. The experiment in a line: Cytotoxicity against human Col2 cells by SRB assay. It is filed as functional. As to conditions: read-out: ED50 (the source's name). Put shortly:
as §1

For assay [6], the system named is SK-MEL-2. The experiment in a line: Cytotoxicity against human SK-MEL-2 cells by SRB assay. It is filed as functional. Conditions: read-out: ED50 (the source's name). In a few lines: as §1
Assay [7] in a line: Cytotoxicity against human drug-resistant KBV1 cells by SRB assay in presence of vinblastine. The class given is functional. As to conditions: KB-V1, read-out: ED50 (the source's name). In a few lines: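 Same SRB protocol (72 h, 37°, 5% CO2, TCA fix, OD 515 nm, zero-day subtraction). KB-V1 cells were exposed to various compound concentrations with vinblastine at 1 μg/ml in the medium. Survival is relative to solvent-treated controls.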

In assay [8] the test system is Lu1. Description: Cytotoxicity against human Lu1 cells by SRB assay. As to conditions: read-out: ED50 (the source's name). It is filed as functional. Put shortly: as §1
For assay [9], the system named is ZR-75-1. Description: Cytotoxicity against human ZR-75-1 cells by SRB assay. It is filed as functional. Conditions: read-out: ED50 (the source's name). In a few lines: as §1
The subject of assay [10] is KB. The experiment in a line: Cytotoxicity against human KB cells by SRB assay. The class given is functional. As to conditions: read-out: ED50 (the source's name). Put shortly:
as §1

Assay [11] concerns HT. Description: Cytotoxicity against human HT cells by SRB assay. The class given is functional. As to conditions: read-out: ED50 (the source's name). In a few lines: as §1
The test system of assay [12] is LNCaP. Description: Cytotoxicity against human LNCAP cells by SRB assay. The class given is functional. Conditions: read-out: ED50 (the source's name). Put shortly:
as §1

Assay [13] in a line: Cytotoxicity against human drug-resistant KBV1 cells by SRB assay in absence of vinblastine. The class given is functional. As to conditions: KB-V1, read-out: ED50 (the source's name). Put shortly:
as §1

For assay [14], the system named is KBV1. Description: Inhibition of ATP-dependent [3H]vinblastine binding to p-glycoprotein in multidrug-resistant human KBV1 cells. The class given is cell-based. In a few lines: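 Plasma membrane vesicles from KB-V1 cells (60 μg protein) as P-glycoprotein source. Incubated with […] [3H]vinblastine and various compound concentrations (from DMSO) for 20 min at room temperature. Terminated by filtration onto BSA-pretreated glass fiber filters.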

In the case of `CC[C@H]1C[C@@H]2CN3CCc4c([nH]c5ccccc45)[C@](C(=O)OC)(C2)[C@H]13` [CORONARIDINE], the EC50 in assay [1] was 7.5 mg/L (≈ 22.2 µM); in assay [2], 19.1 mg/L (≈ 56.4 µM); in assay [3] it was 12 mg/L (≈ 35.5 µM); in assay [4], 3.8 mg/L (≈ 11.2 µM); in assay [5], above 20 mg/L; in [6] it was above 20 mg/L. In addition, the EC50 is 1.9 mg/L in assay [7]; 10.9 mg/L (≈ 32.2 µM) in assay [8]; above 20 mg/L in assay [9]; 13.6 mg/L (≈ 40.2 µM) in assay [10]; above 20 mg/L in assay [11]; 10.7 mg/L (≈ 31.6 µM) in assay [12]. In addition, the EC50 in assay [13] stood at 11.2 mg/L (≈ 33.1 µM).
`CC[C@]1(O)C[C@@H]2CN(CCc3c([nH]c4ccccc34)[C@@](C(=O)OC)(c3cc4c(cc3OC)N(C)[C@H]3[C@@](O)(C(=O)OC)[C@H](OC(C)=O)[C@]5(CC)C=CCN6CC[C@]43[C@@H]65)C2)C1` [VINBLASTINE]: the EC50 in assay [1] stood at 0.06 mg/L (≈ 0.074 µM); in assay [2] it was 0.05 mg/L (≈ 0.0617 µM); in assay [3], 1.1 mg/L (≈ 1.36 µM); in assay [4], 0.02 mg/L (≈ 0.0247 µM); in assay [5] it was 0.01 mg/L (≈ 0.0123 µM); in assay [6], 0.01 mg/L (≈ 0.0123 µM). Also, the EC50 was 0.5 mg/L in [7]; 0.02 mg/L (≈ 0.0247 µM) in assay [8]; 0.3 mg/L (≈ 0.37 µM) in assay [9]; 0.002 mg/L (≈ 0.00247 µM) in [10]; 0.02 mg/L (≈ 0.0247 µM) in assay [11]; 0.1 mg/L (≈ 0.123 µM) in assay [12]. Further, the EC50 in assay [13] was found to be 2.6 mg/L (≈ 3.21 µM).
In the case of `C/C=C1/CC2[C@H](C(=O)OC)C(NC)Cc3c([nH]c4ccccc34)[C@@H](c3cc4c(cc3OC)C3CCN5C[C@H]6C[C@H](CC)[C@H]5[C@@](C(=O)OC)(C6)C3N4)C[C@H]12` (some centres not stated) [VOACAMINE], the outcome in assay [14] was Active.
